For data set [1], the system named is male NIH Swiss mice. Briefly: Oral EtOH self-administration. The data set is classed as in vivo. To be noted: 10 mg/kg i.p. daily for 10 days.
For data set [2], the target named is CB1Rs endogenously expressed in Neuro2A cells (Mus musculus, UniProt P47746). Briefly: Adenylyl cyclase assay in Neuro2A cells. The data set is classed as cell-based. The following applies: for antagonism of AC-inhibition produced by the CB1R full agonist 3: 1 μM concentration of antagonist, 10^−7 M concentration of 3, Figure 3B; for inhibition of AC-activity via CB1Rs (concentration-effect curves): Neuro2A cells, Figure 3A.
Chain of CB1Rs endogenously expressed in Neuro2A cells (P47746 whole entry): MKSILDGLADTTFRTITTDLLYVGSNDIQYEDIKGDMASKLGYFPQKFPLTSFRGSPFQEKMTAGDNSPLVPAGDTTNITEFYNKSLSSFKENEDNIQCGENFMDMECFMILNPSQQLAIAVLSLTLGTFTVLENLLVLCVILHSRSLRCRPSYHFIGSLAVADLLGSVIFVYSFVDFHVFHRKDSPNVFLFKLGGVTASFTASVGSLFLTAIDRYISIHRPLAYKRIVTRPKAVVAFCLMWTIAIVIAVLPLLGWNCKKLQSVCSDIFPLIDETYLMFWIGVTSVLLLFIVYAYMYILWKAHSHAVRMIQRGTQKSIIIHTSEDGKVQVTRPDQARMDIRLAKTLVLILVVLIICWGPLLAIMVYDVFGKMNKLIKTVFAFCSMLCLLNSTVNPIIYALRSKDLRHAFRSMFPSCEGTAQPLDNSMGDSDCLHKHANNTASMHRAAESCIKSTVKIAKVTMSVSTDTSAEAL

The next data set concerns the target CB2Rs in CHO-hCB2 cells (Homo sapiens, UniProt P34972). Briefly: Adenylyl cyclase assay in CHO-hCB2 cells. The data set is classed as cell-based. The following applies: Figure 4A.
A further data set has as its system CHO-WT cells. In words: Adenylyl cyclase assay in CHO-WT cells not expressing CB2Rs. The data set is classed as cell-based. The following applies: Figure 4B.
A further data set concerns CB1Rs. The following applies: cited from earlier work.
For data set [3], the system named is male NIH Swiss mice. In words: Thermoregulation assay. The data set is classed as in vivo. To be noted: 10 mg/kg intraperitoneal, Figure 5. In short, it runs like this:
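Under isoflurane, a glass-encapsulated radiotelemetry probe was implanted in the peritoneal cavity. Mice recovered at least 7 days and were housed singly. On test days they were weighed, and baseline core temperature was recorded for at least 1 h. Drug or equal-volume vehicle was then injected, 4–8 mice per group. […] Data are mean ± SEM, analysed by one-way ANOVA with Tukey post-test.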

The text below walks through data of paper PMC3904296 (Journal of medicinal chemistry, 2013).

Chain of CB2Rs in CHO-hCB2 cells (P34972 whole entry): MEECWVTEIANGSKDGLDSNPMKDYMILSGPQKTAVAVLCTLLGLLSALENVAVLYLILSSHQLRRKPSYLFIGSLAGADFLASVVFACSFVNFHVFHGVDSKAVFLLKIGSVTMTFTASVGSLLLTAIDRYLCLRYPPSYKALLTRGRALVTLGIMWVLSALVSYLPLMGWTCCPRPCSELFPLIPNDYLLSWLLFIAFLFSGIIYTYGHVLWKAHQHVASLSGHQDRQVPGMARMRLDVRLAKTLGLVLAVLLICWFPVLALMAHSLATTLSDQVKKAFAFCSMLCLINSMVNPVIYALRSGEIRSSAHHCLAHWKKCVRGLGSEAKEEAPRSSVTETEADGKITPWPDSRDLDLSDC

`Cc1c(C(=O)NN2CCCCC2)nn(-c2ccc(Cl)cc2Cl)c1-c1ccc(Cl)cc1` [rimonabant, reference compound]: in the data set with male NIH Swiss mice [1], the “EtOH preference (two-bottle choice, 10% EtOH vs water)” value is listed as “decreased EtOH preference”; the “body weight across the treatment period” value is reported as “decreased body weight”; the total fluid consumption entry is reported as “without altering total fluid intake”.

On to `CC1=CC[C@@H]2[C@@H](C1)c1c(O)cc(CC#CCCCNS(C)(=O)=O)cc1OC2(C)C` [Compound O-2050, reference compound], for which the “antagonism of AC-inhibition produced by the CB1R full agonist 3” value (“antagonism of AC-inhibition produced” for short) in data set [2] was “significantly antagonized AC-inhibition”.

In the case of `CCCCn1cc(Cc2cccc3ccccc23)c2cccc(OC)c21` [Compound 27, 1-Butyl-7-methoxy-3-(naphthalen-1-ylmethyl)-1H-indole], in data set [2], the “antagonism of AC-inhibition produced” value is listed as “antagonize AC-inhibition produced by CB1R-agonist” and the “inhibition of AC-activity via CB1Rs (concentration-effect curves)” value (shortened to “inhibition of AC-activity via CB1Rs”) is given as “very little inhibition of AC-activity”. Besides, the “inhibition of AC-activity at CB2Rs (concentration-effect curves)” value at CB2Rs in CHO-hCB2 cells was 40–50%. In the data set with CHO-WT cells, the “modification of AC-activity in CHO-WT cells” value is recorded as “neither 27 nor 30 significantly modified AC-activity”. In the data set on male NIH Swiss mice [1], the “EtOH preference (two-bottle choice, 10% EtOH vs water)” value was “reduced EtOH preference”; the “body weight across the treatment period” value is “did not decrease body weight”; the total fluid consumption entry is given as “without affecting total fluid consumption”.

Regarding `CCCCn1cc(C(=O)c2cccc3ccccc23)c2cccc(O)c21` [Compound 4, reference compound], the “inhibition of AC-activity via CB1Rs” value in data set [2] is 50–60%. Moreover, the “intrinsic activity at CB1Rs in [35S]GTPγS functional assay” value in the data set with CB1Rs is “lacks intrinsic activity”.

Consider `CCCCn1cc(-c2ccc3ccccc3c2)c2cccc(OC)c21` [Compound 30, 1-Butyl-7-methoxy-3-(naphthalen-2-yl)-1H-indole], for which, in data set [2], the “antagonism of AC-inhibition produced” value is listed as “antagonize AC-inhibition produced by CB1R-agonist” and the “inhibition of AC-activity via CB1Rs” value is reported as “very little inhibition of AC-activity”. The “inhibition of AC-activity at CB2Rs (concentration-effect curves)” value on CB2Rs in CHO-hCB2 cells is 40–50%. In addition, the “modification of AC-activity in CHO-WT cells” value in the data set with CHO-WT cells is on record as “neither 27 nor 30 significantly modified AC-activity”. In addition, in the data set with male NIH Swiss mice [1], the “EtOH preference (two-bottle choice, 10% EtOH vs water)” value is “reduced EtOH preference”; the “body weight across the treatment period” value is given as “did not decrease body weight”; the total fluid consumption result is on record as “without affecting total fluid consumption”.

Turning to `CCCCn1cc(C(=O)c2cccc3ccccc23)c2ccccc21` [Compound 3, (1-butyl-1H-indol-3-yl)(naphthalen-1-yl)methanone], in the data set on male NIH Swiss mice [3], the “hypothermic effect (core body temperature)” value was “elicited a profound hypothermic effect”.
